From ChEMBL document CHEMBL1138567, “Regioselective synthesis and antimicrobial screening of novel ketocarbazolodispiropyrrolidine derivatives” (2009)

Assays:
Format in all cases: functional
Settings in all cases: read-out: IZ
Proteus vulgaris [1] = test: Antimicrobial activity against Proteus vulgaris at 25 ug/ml after 24 hrs by agar diffusion method
Method in brief: (§1)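 Agar well diffusion: petri plates (9 cm) with about 9 ml nutrient agar, seeded with the test organism. Wells cut with a cork borer and loaded with test compound at 25, 50, 75 or 100 per ml; tetracycline as control. Incubated 37 °C for 24 h; average inhibition-zone diameter around wells measured (mm).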

Proteus vulgaris [2] = test: Antimicrobial activity against Proteus vulgaris at 50 ug/ml after 24 hrs by agar diffusion method; method in brief: as §1
Proteus vulgaris [3] = test: Antimicrobial activity against Proteus vulgaris at 75 ug/ml after 24 hrs by agar diffusion method; method in brief: as §1
Proteus vulgaris [4] = test: Antimicrobial activity against Proteus vulgaris at 100 ug/ml after 24 hrs by agar diffusion method; method in brief: as §1
Proteus mirabilis [5] = test: Antimicrobial activity against Proteus mirabilis at 25 ug/ml after 24 hrs by agar diffusion method; method in brief: as §1
Proteus mirabilis [6] = test: Antimicrobial activity against Proteus mirabilis at 50 ug/ml after 24 hrs by agar diffusion method; method in brief: as §1
Proteus mirabilis [7] = test: Antimicrobial activity against Proteus mirabilis at 75 ug/ml after 24 hrs by agar diffusion method; method in brief: as §1
Proteus mirabilis [8] = test: Antimicrobial activity against Proteus mirabilis at 100 ug/ml after 24 hrs by agar diffusion method; method in brief: as §1
Staphylococcus aureus [9] = test: Antimicrobial activity against Staphylococcus aureus at 50 ug/ml after 24 hrs by agar diffusion method; method in brief: as §1
Staphylococcus aureus [10] = test: Antimicrobial activity against Staphylococcus aureus at 75 ug/ml after 24 hrs by agar diffusion method; method in brief: as §1
Staphylococcus aureus [11] = test: Antimicrobial activity against Staphylococcus aureus at 100 ug/ml after 24 hrs by agar diffusion method; method in brief: as §1
[12] = system: Salmonella enterica subsp. enterica serovar Typhi str. CT18; test: Antimicrobial activity against Salmonella typhi at 50 ug/ml after 24 hrs by agar diffusion method
Method in brief: (§2)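 Agar well diffusion: about 9 ml nutrient agar in 9 cm Petri plates, seeded with the test organism. Wells cut with a cork borer and loaded with test compound at 25–100 per ml; tetracycline as control. Plates incubated 24 h at 37 °C. Read-out is the average diameter of the inhibition zone around each well, in mm.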

[13] = system: Salmonella enterica subsp. enterica serovar Typhi str. CT18; test: Antimicrobial activity against Salmonella typhi at 75 ug/ml after 24 hrs by agar diffusion method; method in brief: as §2
[14] = system: Salmonella enterica subsp. enterica serovar Typhi str. CT18; test: Antimicrobial activity against Salmonella typhi at 100 ug/ml after 24 hrs by agar diffusion method; method in brief: as §2
Staphylococcus aureus [15] = test: Antimicrobial activity against Staphylococcus aureus at 25 ug/ml after 24 hrs by agar diffusion method; method in brief: as §1
[16] = system: Salmonella enterica subsp. enterica serovar Typhi str. CT18; test: Antimicrobial activity against Salmonella typhi at 25 ug/ml after 24 hrs by agar diffusion method; method in brief: as §2

SMILES | zone of inhibition at 25 µg/mL (Proteus vulgaris [1]) | zone of inhibition at 50 µg/mL (Proteus vulgaris [2]) | zone of inhibition at 75 µg/mL (Proteus vulgaris [3]) | zone of inhibition at 100 µg/mL (Proteus vulgaris [4]) | zone of inhibition at 25 µg/mL (Proteus mirabilis [5]) | zone of inhibition at 50 µg/mL (Proteus mirabilis [6]) | zone of inhibition at 75 µg/mL (Proteus mirabilis [7]) | zone of inhibition at 100 µg/mL (Proteus mirabilis [8]) | zone of inhibition at 50 µg/mL (Staphylococcus aureus [9]) | zone of inhibition at 75 µg/mL (Staphylococcus aureus [10]) | zone of inhibition at 100 µg/mL (Staphylococcus aureus [11]) | zone of inhibition at 50 µg/mL [12] | zone of inhibition at 75 µg/mL [13] | zone of inhibition at 100 µg/mL [14] | zone of inhibition at 25 µg/mL (Staphylococcus aureus [15]) | zone of inhibition at 25 µg/mL [16]
CN1C[C@@H](c2ccc(Br)cc2)[C@@]2(CCc3c([nH]c4ccccc34)C2=O)C12C(=O)c1ccccc1C2=O | 9 mm | 13 mm | 16 mm | 18 mm | 9 mm | 11 mm | 14 mm | 16 mm | 12 mm | 19 mm | 21 mm | 9 mm | 18 mm | 19 mm |  | 
CN1C[C@@H](c2ccc(Cl)cc2)[C@@]2(CCc3c([nH]c4ccccc34)C2=O)C12C(=O)c1ccccc1C2=O |  | 14 mm | 18 mm | 24 mm |  | 9 mm | 14 mm | 23 mm | 11 mm | 16 mm | 19 mm | 13 mm | 16 mm | 19 mm | 9 mm | 9 mm
CN1C[C@@H](c2ccc([N+](=O)[O-])cc2)[C@@]2(CCc3c([nH]c4ccccc34)C2=O)[C@]12C(=O)Nc1ccccc12 | 9 mm | 13 mm | 18 mm | 22 mm | 12 mm | 13 mm | 16 mm | 20 mm | 11 mm | 14 mm | 20 mm | 16 mm | 18 mm | 22 mm |  | 9 mm
Cc1ccc([C@@H]2CN(C)C3(C(=O)c4ccccc4C3=O)[C@]23CCc2c([nH]c4ccccc24)C3=O)cc1 |  |  | 9 mm | 12 mm | 9 mm | 11 mm | 14 mm | 18 mm | 14 mm | 18 mm | 21 mm | 9 mm | 14 mm | 16 mm | 9 mm | 
CN1C[C@@H](c2ccc([N+](=O)[O-])cc2)[C@@]2(CCc3c([nH]c4ccccc34)C2=O)C12C(=O)c1ccccc1C2=O | 12 mm | 17 mm | 18 mm | 18 mm | 9 mm | 13 mm | 18 mm | 21 mm | 14 mm | 18 mm | 18 mm | 11 mm | 13 mm | 18 mm | 11 mm | 9 mm
Cc1ccc([C@@H]2CN(C)[C@@]3(C(=O)c4cccc5cccc3c45)[C@]23CCc2c([nH]c4ccccc24)C3=O)cc1 | 11 mm | 14 mm | 16 mm | 20 mm | 11 mm | 14 mm | 18 mm | 21 mm | 18 mm | 23 mm | 27 mm | 15 mm | 21 mm | 29 mm | 14 mm | 12 mm
CN1C[C@@H](c2ccc(Cl)cc2)[C@@]2(CCc3c([nH]c4ccccc34)C2=O)[C@]12C(=O)c1cccc3cccc2c13 | 19 mm | 18 mm | 24 mm | > 40 mm | 12 mm | 16 mm | 24 mm | 36 mm | 18 mm | 22 mm | 34 mm | 16 mm | 21 mm | 31 mm | 14 mm | 13 mm
CN1C[C@@H](c2ccc(Br)cc2)[C@@]2(CCc3c([nH]c4ccccc34)C2=O)[C@]12C(=O)Nc1ccccc12 | 11 mm | 14 mm | 18 mm | 21 mm | 11 mm | 14 mm | 16 mm | 18 mm | 15 mm | 18 mm | 22 mm | 9 mm | 13 mm | 16 mm | 11 mm | 
CN1C[C@@H](c2ccccc2)[C@@]2(CCc3c([nH]c4ccccc34)C2=O)C12C(=O)c1ccccc1C2=O | 11 mm | 15 mm | 18 mm | 21 mm |  | 9 mm | 13 mm | 15 mm | 14 mm | 16 mm | 20 mm | 13 mm | 14 mm | 18 mm |  | 9 mm
COc1ccc([C@@H]2CN(C)C3(C(=O)c4ccccc4C3=O)[C@]23CCc2c([nH]c4ccccc24)C3=O)cc1 | 13 mm | 15 mm | 16 mm | 21 mm | 13 mm | 15 mm | 17 mm | 20 mm | 13 mm | 15 mm | 20 mm | 11 mm | 16 mm | 21 mm | 9 mm | 
CN1C[C@@H](c2ccccc2)[C@@]2(CCc3c([nH]c4ccccc34)C2=O)[C@]12C(=O)c1cccc3cccc2c13 |  | 14 mm | 18 mm | 21 mm | 11 mm | 13 mm | 22 mm | 32 mm | 19 mm | 21 mm | 26 mm | 14 mm | 20 mm | 28 mm | 14 mm | 11 mm
CN1C[C@@H](c2ccc(Br)cc2)[C@@]2(CCc3c([nH]c4ccccc34)C2=O)[C@]12C(=O)c1cccc3cccc2c13 | 12 mm | 16 mm | 20 mm | 22 mm | 13 mm | 15 mm | 18 mm | 22 mm | 14 mm | 18 mm | 22 mm | 14 mm | 21 mm | 30 mm | 11 mm | 9 mm
COc1ccc([C@@H]2CN(C)[C@@]3(C(=O)c4cccc5cccc3c45)[C@]23CCc2c([nH]c4ccccc24)C3=O)cc1 | 9 mm | 12 mm | 13 mm | 17 mm | 14 mm | 16 mm | 20 mm | 22 mm | 16 mm | 21 mm | 30 mm | 15 mm | 18 mm | 26 mm | 9 mm | 13 mm
